We go through two molecules from publication PMC2973230 (Biochemical Journal, 2010).

For assay [1], the target named is T1, OgOGA (Oceanicola granulosus OGA) (Oceanicola granulosus, UniProt Q2CEE3). In words: Inhibition of OgOGA by OGA inhibitors, 4MU-GlcNAc substrate. It is filed as biochemical. In short, it runs like this:
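OgOGA was a GST fusion expressed in E. coli and purified by affinity, anion-exchange and size-exclusion steps. Activity was measured in 25 mM Tris/HCl pH 7.5 with 0.1 mg/ml BSA and 2% DMSO at 37 °C. 4MU-GlcNAc was used at its Km for 20 min, with fluorescence read at ex 360/em 460 nm. Run in triplicate.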

For assay [2], the target named is T1, OgOGA (Oceanicola granulosus OGA). The assay can be described thus: Enzymatic deglycosylation of glycopeptide monitored by LC-MS. In kind it is biochemical. As to conditions: detected by LC-MS; 785 Da to 582 Da. In short, it runs like this:
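OgOGA expressed in E. coli as a GST fusion from a gene cloned from genomic DNA, then purified by affinity, anion-exchange and size-exclusion chromatography. Glycopeptide loss of GlcNAc followed by LC–MS: reversed-phase C18 HPLC with diode-array UV detection, coupled to a high-resolution TOF mass spectrometer.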

T1 sequence (Q2CEE3 whole entry, the tested form may be a part): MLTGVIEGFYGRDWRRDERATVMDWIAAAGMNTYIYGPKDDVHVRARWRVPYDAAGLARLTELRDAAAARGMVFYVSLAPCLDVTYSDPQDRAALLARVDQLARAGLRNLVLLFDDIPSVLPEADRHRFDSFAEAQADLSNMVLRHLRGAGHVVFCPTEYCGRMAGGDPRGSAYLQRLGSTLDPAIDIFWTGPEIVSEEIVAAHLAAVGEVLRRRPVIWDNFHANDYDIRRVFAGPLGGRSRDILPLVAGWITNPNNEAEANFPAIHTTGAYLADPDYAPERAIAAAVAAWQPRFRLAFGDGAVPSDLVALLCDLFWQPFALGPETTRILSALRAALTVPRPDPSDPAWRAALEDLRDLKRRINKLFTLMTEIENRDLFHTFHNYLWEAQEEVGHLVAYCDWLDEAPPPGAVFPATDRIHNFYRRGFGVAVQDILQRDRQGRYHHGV

With `CC(=O)N[C@H]1/C(=N/OC(=O)Nc2ccccc2)O[C@H](CO)[C@@H](O)[C@@H]1O` [PUGNAc, O-(2-acetamido-2-deoxy-D-glucopyranosylidene)amino-N-phenylcarbamate], the IC50 (in general, the concentration at which inhibition is half-maximal) in assay [1] was determined as 11 µM.

As to Ac-VAHS(-β-O-GlcNAc)GA-NH2, the “Deglycosylation of glycopeptide by OgOGA” value in assay [2] is “quantitatively deglycosylate”.
